Test results as given in ChEMBL document CHEMBL4007421, “Discovery and Preclinical Characterization of 3-((4-(4-Chlorophenyl)-7-fluoroquinoline-3-yl)sulfonyl)benzonitrile, a Novel Non-acetylenic Metabotropic Glutamate Receptor 5 (mGluR5) Negative Allosteric Modulator for Psychiatric Indications” (J Med Chem, 2017).
The source made the active and inactive calls. The rule behind the calls is not given here.

Columns and labels:
Rattus norvegicus [1] = assay: Anxiolytic activity in Wistar rat assessed as increase in water drinking time during punished period at 10 mg/kg, po qd measured after first dosing by Vogel punished drinking conflict test; format: functional, organism-based
Summary of the method: (§1)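 Vogel punished-drinking test in rats after 24 h water deprivation, with 60 s unpunished drinking; oral 10 mg/kg given once daily for 19 days, vehicle group dosed only on Day 19 as first-dose control; plasma sampled right after test; n=10 per group; ANOVA with Duncan post-hoc.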

[2] = Plasma concentration in Wistar rat at 10 mg/kg, po qd for 19 days during Vogel punished drinking conflict test; format: ADME, organism-based; summary of the method: as §1
[3] = Plasma concentration in Wistar rat at 1 mg/kg, po after 75 mins; format: ADME, organism-based
Summary of the method: (§2)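 Plasma levels taken right after the Vogel test (~75 min after oral dose) following single oral doses in lipid-based formulations; data pooled from four experiments; mean±SD.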

[4] = AUC in male Crl:CD(SD) rat at 0.5 mg/kg, iv; format: ADME, organism-based; details: in vivo
[5] = AUC in male beagle dog at 0.5 mg/kg, iv administered as infusion; format: ADME, organism-based, Canis lupus familiaris; details: in vivo
Rattus norvegicus [6] = assay: Effect on spatial learning performance in po dosed Wistar rat measured as escape latency dosed 1 hr prior to first daily trial by Morris water maze test; format: ADME, organism-based; details: in vivo
Summary of the method: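 Morris water maze with male Harlan-Wistar rats (190–220 g): three trials a day for 4 days, hidden 10 cm platform, video tracking; 30 mg/kg p.o. in Type IV lipid formulation 1 h before first daily trial; plasma taken after last Day 4 trial; 7–17 rats/group.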

[7] = biological target: T1, Metabotropic glutamate receptor 5 (Homo sapiens, UniProt P41594); assay: Displacement of [3H]M-MPEP from mGluR5 in female human post mortem parietal cortical tissue after 30 mins by scintillation counting method
[8] = Cmax in fasted male cynomolgus monkey at 9 mg/kg, po administered as single dose; format: ADME, organism-based, Macaca fascicularis; design: dose 9 mg/kg, route oral; details: in vivo
[9] = Tmax in female beagle dog at 0.5 mg/kg, iv administered as infusion; format: ADME, organism-based, Canis lupus familiaris; details: in vivo
Summary of the method: (§3)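 Single-dose PK: i.v. and oral dosing in Crl:CD(SD) rats and beagle dogs, plus a pilot oral nasogastric study in Cynomolgus monkeys using a Type IV lipid formulation. Rat i.v. vehicle was 80% cosolvent. Monkeys were fasted from 2 h before until 2 h after dosing, n=3 per sex. Rats also received [14C]-labelled compound orally at 50 mg/kg, with total radioactivity followed. Parameters are means; monkey values are medians.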

[10] = Terminal elimination half life in female Crl:CD(SD) rat at 4.5 mg/kg, po; format: ADME, organism-based; details: in vivo, read-out: beta t1/2 (converted); summary of the method: as §3
[11] = Terminal elimination half life in fasted male cynomolgus monkey at 9 mg/kg, po administered as single dose; format: ADME, organism-based, Macaca fascicularis; details: in vivo, read-out: beta t1/2 (converted); summary of the method: as §3
[12] = AUC in fasted male beagle dog at 1 mg/kg, po; format: ADME, organism-based, Canis lupus familiaris; details: in vivo
[13] = Terminal elimination half life in male Crl:CD(SD) rat at 0.5 mg/kg, iv; format: ADME, organism-based; details: in vivo, read-out: beta t1/2 (converted); summary of the method: as §3
Cytochrome P450 2C9 = Cytochrome P450 2C9 (Homo sapiens, UniProt P11712); assay: Inhibition of CYP2C9 in human liver microsomes; format: ADME
Cytochrome P450 2D6 = Cytochrome P450 2D6 (Homo sapiens, UniProt P10635); assay: Inhibition of CYP2D6 in human liver microsomes; format: ADME
[14] = Volume of distribution in male beagle dog at 0.5 mg/kg, iv administered as infusion; format: ADME, organism-based, Canis lupus familiaris; details: in vivo; summary of the method: as §3
[15] = Volume of distribution in male Crl:CD(SD) rat at 0.5 mg/kg, iv; format: ADME, organism-based; details: in vivo; summary of the method: as §3
[16] = Cmax in fasted female beagle dog at 1 mg/kg, po; format: ADME, organism-based, Canis lupus familiaris; design: dose 1 mg/kg, route oral; details: in vivo
[17] = AUC(0 to 8 hrs) in fasted female cynomolgus monkey at 9 mg/kg, po administered as single dose; format: ADME, organism-based, Macaca fascicularis; design: time < 6 hr, dose 9 mg/kg, route oral; details: in vivo
[18] = biological target: T1, Metabotropic glutamate receptor 5; assay: Negative allosteric modulation of human mGluR5a expressed in CHO cells assessed as reduction in DHPG-induced cytosolic Ca2+ influx after 10 to 20 mins by fluo-4/AM-dye based fluorometric analysis; format: functional, cell-based
Liver = assay: Intrinsic clearance in human liver microsomes at 2.5 uM assessed per gram of liver; format: ADME, microsome
[19] = Plasma concentration in Wistar rat at 0.5 mg/kg, po after 75 mins; format: ADME, organism-based; summary of the method: as §2
[20] = Cmax in male Crl:CD(SD) rat at 4.5 mg/kg, po; format: ADME, organism-based; design: dose 4.5 mg/kg, route oral; details: in vivo
[21] = Plasma protein binding in human; format: ADME, cell-free; details: read-out: PPB (converted)
[22] = biological target: T2, Metabotropic glutamate receptor 5 (Rattus norvegicus, UniProt P31424); assay: Displacement of [3H]M-MPEP from mGluR5 in Sprague-Dawley rat cerebrocortical membranes after 60 mins
[23] = biological target: T1, Metabotropic glutamate receptor 5; assay: Displacement of [3H]M-MPEP from mGluR5 in male human post mortem parietal cortical tissue after 30 mins by scintillation counting method
[24] = biological target: T2, Metabotropic glutamate receptor 5; assay: Negative allosteric modulation of mGluR5 in E17 Sprague-Dawley rat primary neuronal cultures assessed as reduction of DHPG-induced cytosolic Ca2+ influx after 10 to 20 mins by fluo-4/AM-dye based fluorometric analysis; format: functional
[25] = Terminal elimination half life in fasted female beagle dog at 1 mg/kg, po; format: ADME, organism-based, Canis lupus familiaris; details: in vivo, read-out: beta t1/2 (converted); summary of the method: as §3
[26] = Clearance in male Crl:CD(SD) rat at 0.5 mg/kg, iv; format: ADME, organism-based; details: in vivo
[27] = AUC in fasted female beagle dog at 1 mg/kg, po; format: ADME, organism-based, Canis lupus familiaris; details: in vivo
Plasma = assay: Plasma concentration in Wistar rat at 30 mg/kg, po administered as single dose; format: ADME, organism-based; details: in vivo
[28] = AUC in female Crl:CD(SD) rat at 0.5 mg/kg, iv; format: ADME, organism-based; details: in vivo
[29] = AUC(0 to 8 hrs) in fasted male cynomolgus monkey at 9 mg/kg, po administered as single dose; format: ADME, organism-based, Macaca fascicularis; design: dose 9 mg/kg, time < 6 hr, route oral; details: in vivo
[30] = biological target: T1, Metabotropic glutamate receptor 5; assay: Displacement of [3H]M-MPEP from recombinant human mGluR5a expressed in human A18 cell membrane homogenate
[31] = AUC in female beagle dog at 0.5 mg/kg, iv administered as infusion; format: ADME, organism-based, Canis lupus familiaris; details: in vivo
[32] = Plasma concentration in po dosed Wistar rat dosed 1 hr prior to first daily trial by Morris water maze test; format: ADME, organism-based
[33] = Tmax in fasted female beagle dog at 1 mg/kg, po; format: ADME, organism-based, Canis lupus familiaris; details: in vivo; summary of the method: as §3
Cytochrome P450 3A4 = Cytochrome P450 3A4 (Homo sapiens, UniProt P08684); assay: Inhibition of CYP3A4 in human liver microsomes; format: ADME
[34] = Terminal elimination half life in fasted female cynomolgus monkey at 9 mg/kg, po administered as single dose; format: ADME, organism-based, Macaca fascicularis; details: in vivo, read-out: beta t1/2 (converted); summary of the method: as §3
Rattus norvegicus [35] = assay: Anxiolytic activity in po dosed Wistar rat assessed as reduction in freezing behavior by contextual fearing test; format: functional
[36] = Volume of distribution in female Crl:CD(SD) rat at 0.5 mg/kg, iv; format: ADME, organism-based; details: in vivo; summary of the method: as §3
[37] = Cmax in female Crl:CD(SD) rat at 4.5 mg/kg, po; format: ADME, organism-based; design: dose 4.5 mg/kg, route oral; details: in vivo
[38] = Terminal elimination half life in female Crl:CD(SD) rat at 0.5 mg/kg, iv; format: ADME, organism-based; details: in vivo, read-out: beta t1/2 (converted); summary of the method: as §3

T1 sequence (P41594 whole entry): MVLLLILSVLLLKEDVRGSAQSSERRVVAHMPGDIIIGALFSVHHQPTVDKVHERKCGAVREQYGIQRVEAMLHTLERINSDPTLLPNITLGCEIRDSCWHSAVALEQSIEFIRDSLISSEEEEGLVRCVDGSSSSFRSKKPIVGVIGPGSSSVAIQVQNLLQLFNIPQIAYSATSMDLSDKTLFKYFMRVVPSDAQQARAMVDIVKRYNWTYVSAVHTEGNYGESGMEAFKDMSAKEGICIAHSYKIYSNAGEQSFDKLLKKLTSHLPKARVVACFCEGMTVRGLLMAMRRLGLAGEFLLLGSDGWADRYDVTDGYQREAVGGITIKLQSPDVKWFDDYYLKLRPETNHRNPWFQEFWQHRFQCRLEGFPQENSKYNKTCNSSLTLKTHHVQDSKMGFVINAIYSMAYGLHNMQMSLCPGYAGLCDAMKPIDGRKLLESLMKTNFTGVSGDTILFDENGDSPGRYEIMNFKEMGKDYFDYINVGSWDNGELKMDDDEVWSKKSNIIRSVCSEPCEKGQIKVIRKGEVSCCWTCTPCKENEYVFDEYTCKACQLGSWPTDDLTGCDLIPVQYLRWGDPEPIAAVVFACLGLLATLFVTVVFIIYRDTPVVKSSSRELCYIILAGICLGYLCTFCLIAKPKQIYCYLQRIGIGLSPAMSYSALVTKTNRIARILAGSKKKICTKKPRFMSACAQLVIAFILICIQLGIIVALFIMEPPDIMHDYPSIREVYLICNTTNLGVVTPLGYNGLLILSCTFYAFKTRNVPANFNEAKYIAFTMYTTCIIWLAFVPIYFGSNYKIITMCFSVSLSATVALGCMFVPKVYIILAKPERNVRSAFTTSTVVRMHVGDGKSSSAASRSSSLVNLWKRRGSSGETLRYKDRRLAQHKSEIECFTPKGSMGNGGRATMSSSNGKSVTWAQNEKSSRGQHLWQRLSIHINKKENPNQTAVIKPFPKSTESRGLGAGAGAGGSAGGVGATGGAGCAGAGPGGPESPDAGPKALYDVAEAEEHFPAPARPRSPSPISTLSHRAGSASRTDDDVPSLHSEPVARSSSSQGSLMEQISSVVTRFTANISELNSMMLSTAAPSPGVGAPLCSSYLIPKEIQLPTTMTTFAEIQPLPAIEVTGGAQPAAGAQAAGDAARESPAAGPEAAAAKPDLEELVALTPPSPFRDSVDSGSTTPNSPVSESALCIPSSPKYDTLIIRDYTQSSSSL
T2 sequence (P31424 whole entry): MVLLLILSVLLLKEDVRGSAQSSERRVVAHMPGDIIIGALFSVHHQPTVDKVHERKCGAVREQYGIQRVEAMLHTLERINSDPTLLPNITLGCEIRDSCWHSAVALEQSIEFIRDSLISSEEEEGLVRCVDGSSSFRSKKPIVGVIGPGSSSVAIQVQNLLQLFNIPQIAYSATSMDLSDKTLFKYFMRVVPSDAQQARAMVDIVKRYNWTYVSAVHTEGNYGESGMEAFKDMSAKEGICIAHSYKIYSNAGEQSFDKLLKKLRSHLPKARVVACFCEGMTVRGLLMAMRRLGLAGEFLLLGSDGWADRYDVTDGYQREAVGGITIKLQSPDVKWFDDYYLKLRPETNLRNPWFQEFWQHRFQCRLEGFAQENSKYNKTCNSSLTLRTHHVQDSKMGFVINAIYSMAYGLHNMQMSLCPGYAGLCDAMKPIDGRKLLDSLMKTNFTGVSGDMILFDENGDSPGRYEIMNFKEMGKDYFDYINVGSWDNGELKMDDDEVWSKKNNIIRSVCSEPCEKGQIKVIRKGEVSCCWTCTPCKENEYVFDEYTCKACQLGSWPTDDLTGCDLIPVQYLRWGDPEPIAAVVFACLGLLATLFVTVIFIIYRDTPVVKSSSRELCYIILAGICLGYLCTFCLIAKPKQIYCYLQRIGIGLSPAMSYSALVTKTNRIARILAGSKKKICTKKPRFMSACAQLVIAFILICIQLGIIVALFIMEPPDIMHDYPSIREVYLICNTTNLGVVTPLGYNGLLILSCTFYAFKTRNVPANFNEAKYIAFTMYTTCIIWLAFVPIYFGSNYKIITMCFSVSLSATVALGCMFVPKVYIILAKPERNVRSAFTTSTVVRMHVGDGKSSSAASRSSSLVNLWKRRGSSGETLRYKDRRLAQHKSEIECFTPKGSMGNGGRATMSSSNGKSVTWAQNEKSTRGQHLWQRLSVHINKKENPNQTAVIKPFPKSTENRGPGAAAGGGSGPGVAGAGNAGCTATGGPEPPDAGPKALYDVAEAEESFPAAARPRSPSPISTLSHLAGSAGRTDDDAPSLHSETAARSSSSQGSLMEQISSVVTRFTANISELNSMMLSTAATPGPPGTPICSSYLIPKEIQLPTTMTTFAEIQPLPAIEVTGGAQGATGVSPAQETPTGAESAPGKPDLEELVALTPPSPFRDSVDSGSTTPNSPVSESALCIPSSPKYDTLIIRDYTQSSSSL
Chain of Cytochrome P450 2D6 (P10635 whole entry, the tested form may be a part): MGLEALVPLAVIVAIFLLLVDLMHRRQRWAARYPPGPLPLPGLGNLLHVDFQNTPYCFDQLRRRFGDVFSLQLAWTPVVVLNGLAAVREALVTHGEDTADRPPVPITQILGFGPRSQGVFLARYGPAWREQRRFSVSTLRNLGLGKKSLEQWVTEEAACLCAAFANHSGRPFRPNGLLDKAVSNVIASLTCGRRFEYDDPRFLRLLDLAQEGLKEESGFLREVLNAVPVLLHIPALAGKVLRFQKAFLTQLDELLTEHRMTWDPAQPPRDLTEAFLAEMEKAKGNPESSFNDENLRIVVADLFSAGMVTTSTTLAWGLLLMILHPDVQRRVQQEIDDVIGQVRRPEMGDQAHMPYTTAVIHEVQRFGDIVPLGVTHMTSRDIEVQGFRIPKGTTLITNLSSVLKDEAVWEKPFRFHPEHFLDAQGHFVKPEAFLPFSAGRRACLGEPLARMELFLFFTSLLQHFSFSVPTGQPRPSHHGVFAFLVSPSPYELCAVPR
Chain of Cytochrome P450 2C9 (P11712 whole entry): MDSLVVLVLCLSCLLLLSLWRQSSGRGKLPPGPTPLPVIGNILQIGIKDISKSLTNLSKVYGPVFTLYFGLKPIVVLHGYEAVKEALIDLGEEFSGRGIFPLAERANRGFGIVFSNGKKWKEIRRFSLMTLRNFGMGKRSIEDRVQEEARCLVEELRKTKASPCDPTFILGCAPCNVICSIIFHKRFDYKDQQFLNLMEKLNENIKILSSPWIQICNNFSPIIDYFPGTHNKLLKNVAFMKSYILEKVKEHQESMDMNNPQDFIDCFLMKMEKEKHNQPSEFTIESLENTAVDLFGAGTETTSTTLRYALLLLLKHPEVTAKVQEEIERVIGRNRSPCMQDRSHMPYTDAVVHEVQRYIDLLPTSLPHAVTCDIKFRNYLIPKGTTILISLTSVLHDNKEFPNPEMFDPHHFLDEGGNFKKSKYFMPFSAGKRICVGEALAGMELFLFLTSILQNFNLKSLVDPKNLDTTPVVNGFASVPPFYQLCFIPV
Chain of Cytochrome P450 3A4 (P08684 whole entry): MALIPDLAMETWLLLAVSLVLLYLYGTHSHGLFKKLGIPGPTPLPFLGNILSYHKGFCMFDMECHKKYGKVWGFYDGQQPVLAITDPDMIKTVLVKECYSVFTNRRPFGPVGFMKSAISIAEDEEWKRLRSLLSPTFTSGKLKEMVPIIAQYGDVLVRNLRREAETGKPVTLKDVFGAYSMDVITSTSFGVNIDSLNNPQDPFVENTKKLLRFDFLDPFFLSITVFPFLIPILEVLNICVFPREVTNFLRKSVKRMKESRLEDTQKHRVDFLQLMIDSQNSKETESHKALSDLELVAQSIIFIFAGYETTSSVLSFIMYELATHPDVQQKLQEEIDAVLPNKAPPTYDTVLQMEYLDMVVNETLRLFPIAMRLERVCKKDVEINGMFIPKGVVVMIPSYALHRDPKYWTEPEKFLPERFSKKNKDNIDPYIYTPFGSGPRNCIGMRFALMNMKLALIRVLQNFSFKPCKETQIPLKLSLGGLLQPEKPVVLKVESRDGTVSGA

- concentration at 456 h [2]: 513 nM
- concentration at 1.25 h [3]: 99 nM
- AUC [4]: 0.707 µM·h
- AUC [5]: 3.07 µM·h
- MED (Rattus norvegicus [6]): > 30 mg/kg
- Ki [7]: 12.1 nM
- Cmax [8]: 57 nM
- Tmax [9]: 30 min
- half-life [10]: 378 min
- half-life [11]: 84 min
- AUC [12]: 1.86 µM·h
- half-life [13]: 308 min
- IC50 (Cytochrome P450 2C9): > 10 µM
- IC50 (Cytochrome P450 2D6): > 10 µM
- Vd [14]: 8.6 L/kg
- Vd [15]: 12.4 L/kg
- Cmax [16]: 551 nM
- AUC(0-t) at 6 h [17]: 0.087 µM·h
- IC50 [18]: 13 nM
- CLint (Liver): 0.31 mL/min/g
- concentration at 1.25 h [19]: 34.8 nM
- Cmax [20]: 369 nM
- fraction unbound [21]: 0.0039
- Ki [22]: 55.3 nM
- Ki [23]: 10.8 nM
- IC50 [24]: 19 nM
- half-life [25]: 642 min
- clearance [26]: 27.9 mL/min/kg
- AUC [27]: 1.68 µM·h
- concentration (Plasma): 986 nM
- AUC [28]: 1.38 µM·h
- AUC(0-t) at 6 h [29]: 0.132 µM·h
- Ki [30]: 4.9 nM
- AUC [31]: 2.22 µM·h
- concentration at 1 h [32]: 986 nM
- Tmax [33]: 49.8 min
- IC50 (Cytochrome P450 3A4): > 10 µM
- half-life [34]: 126 min
- Vd [36]: 9.6 L/kg
- Cmax [37]: 650 nM
- half-life [38]: 467 min
Compound: N#Cc1cccc(S(=O)(=O)c2cnc3cc(F)ccc3c2-c2ccc(Cl)cc2)c1
- Activity (Rattus norvegicus [1]): Active
- Activity (Rattus norvegicus [6]): Non-Toxic
- Activity (Rattus norvegicus [35]): Dose-dependent effect
- ED50 (Rattus norvegicus [35]): 0.95 mg/kg
